Results taken from ChEMBL document CHEMBL1139853, “Anxiolytic effects of erythrinian alkaloids from Erythrina mulungu” (2007).
Active and inactive are the calls of the source. The rule behind the calls is not given here.

What was measured:
Mus musculus [1] = experiment: Locomotor activity in Swiss mouse measured as number of rearings in the arena test at 3 mg/kg, po; assay type: functional
Outline: (§1)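 Male Swiss mice (25-35 g, naive) given the test agent orally at 3-10 mg/kg as a saline suspension, 30 min before testing. Saline po served as vehicle; diazepam 2 mg/kg ip (saline + 2% Tween 80) was the reference. Arena locomotor test scoring crossings and rearings; mean ± SEM reported.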

Mus musculus [2] = experiment: Locomotor activity in Swiss mouse measured as number of crossings in the arena test at 3 mg/kg, po; assay type: functional; outline: as §1
Mus musculus [3] = experiment: Antianxiolytic activity in Swiss mouse assessed as impairment of inhibitory avoidance task by elevated T-maze test at 10 mg/kg, po; assay type: functional, organism-based; design: dose 10 mg/kg
Outline: (§2)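 Naive male Swiss mice (25-35 g) received alkaloid suspended in saline (NaCl 0.9%) orally (3-10 mg/kg range) 30 min before testing, with saline vehicle controls. Inhibitory avoidance latency to leave the enclosed arm was measured in an elevated T-maze (38.5 cm high; three 30 cm × 5 cm arms). Analysis was one-way ANOVA followed by Duncan's test.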

Mus musculus [4] = experiment: Antianxiolytic activity in Swiss mouse assessed as impairment of inhibitory avoidance task by elevated T-maze test at 3 mg/kg, po; assay type: functional, organism-based; design: dose 3 mg/kg; outline: as §2
Mus musculus [5] = experiment: Locomotor activity in Swiss mouse measured as number of rearings in the arena test at 10 mg/kg, po; assay type: functional; outline: as §1
Mus musculus [6] = experiment: Locomotor activity in Swiss mouse measured as number of crossings in the arena test at 10 mg/kg, po; assay type: functional; outline: as §1
Mus musculus [7] = experiment: Antianxiolytic activity in Swiss mouse assessed as effect on latency to leave the open arm by elevated T maze test at 10 mg/kg; assay type: functional, organism-based; design: dose 10 mg/kg
Outline: (§3)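 Male Swiss mice, 25-35 g, experimentally naive, group-housed 10 per cage on a 12 h light cycle at 23 ± 1 °C/55 ± 5% humidity. Test agent suspended in saline (NaCl 0.9%) and given orally (3-10 mg/kg) 30 min before the session; vehicle saline po; diazepam reference 2 mg/kg ip in saline + 2% Tween 80. Elevated T-maze 38.5 cm above the floor, three 30 cm × 5 cm arms. One-way ANOVA followed by Duncan's test.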

Mus musculus [8] = experiment: Antianxiolytic activity in Swiss mouse assessed as reduction of latency to leave the enclosed arm by elevated T maze test at 10 mg/kg, po; assay type: functional, organism-based; design: dose 10 mg/kg; outline: as §3
Mus musculus [9] = experiment: Antianxiolytic activity in Swiss mouse assessed as effect on latency to leave the open arm by elevated T maze test at 2 mg/kg, ip; assay type: functional, organism-based; design: dose 2 mg/kg
Outline: (§4)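 Male Swiss mice (25-35 g, naive), group-housed on a 12 h light cycle. Diazepam was suspended in saline + 2% Tween 80 and given ip 30 min before the session. Elevated T-maze raised 38.5 cm above the floor, with three 30 cm × 5 cm arms; arm-exit latencies were recorded. Analysis was one-way ANOVA with Duncan's post hoc test.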

Mus musculus [10] = experiment: Antianxiolytic activity in Swiss mouse assessed as reduction of latency to leave the enclosed arm by elevated T maze test at 2 mg/kg, ip; assay type: functional, organism-based; design: dose 2 mg/kg; outline: as §4
Mus musculus [11] = experiment: Antianxiolytic activity in Swiss mouse assessed as reduction of latency to leave the enclosed arm by elevated T maze test at 3 mg/kg, po; assay type: functional, organism-based; design: dose 3 mg/kg; outline: as §3

Row | Structure (SMILES) | Activity (Mus musculus [1]) | Activity (Mus musculus [2]) | Activity (Mus musculus [3]) | Activity (Mus musculus [4]) | Activity (Mus musculus [5]) | Activity (Mus musculus [6]) | Activity (Mus musculus [7]) | Activity (Mus musculus [8]) | Activity (Mus musculus [9]) | Activity (Mus musculus [10]) | Activity (Mus musculus [11])
1 | COc1cc2c(cc1OC)[C@]13C[C@@H](OC)C=CC1=CCN3C[C@H]2O | 29.6 | 135.3 | Active | Active | 29.63 | 159 |  |  |  |  | 
2 | COc1cc2c(cc1OC)[C@]13C[C@@H](O)C=CC1=CCN3C[C@H]2O | 27.7 | 158.5 |  |  | 22.44 | 126.56 | inactive | Active |  |  | 
3 | CN1C(=O)CN=C(c2ccccc2)c2cc(Cl)ccc21 |  |  | Active | Active |  |  |  | Active | inactive | Active | 
4 | COc1cc2c(cc1OC)[C@]13C[C@@H](O)C=CC1=CCN3CC2 | 37.07 | 157.33 |  |  | 31.71 | 157.93 |  | Active |  |  | Active
